In ChEMBL document CHEMBL1134337, “Behavioral approach to nondyskinetic dopamine antagonists: identification of seroquel” (J Med Chem, 2001):

Legend:
Mus musculus [1] = assay: Antagonism of apomorphine induced swimming was determined in female swiss -Webster mice after (ip) administration of 20 mg/kg; format: functional
Mus musculus [2] = assay: Antagonism of apomorphine induced swimming was determined in female swiss -Webster mice after (ip) administration of 5 mg/kg; format: functional
Mus musculus [3] = assay: Antagonism of apomorphine induced climbing was determined in female swiss -Webster mice after (ip) administration of 2.5 mg/kg; format: functional
Procedure, shortened: (§1)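 Female Swiss-Webster mice (about 20 g) were fasted about 24 h, then given test compound or vehicle ip or po (N = 20 per group). Vehicle was 0.5% w/w hydroxypropylmethylcellulose with 0.1% w/w Tween 80 in water. After 30 min, mice received apomorphine HCl 1.25 mg/kg sc. At 13 min, each mouse was watched for 1 min; score was mean of highest and lowest rung of 27. Groups were compared with vehicle by Student's t-test.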

Mus musculus [4] = assay: Antagonism of apomorphine induced climbing was determined in female swiss -Webster mice after (ip) administration of 5 mg/kg; format: functional; procedure, shortened: as §1
Mus musculus [5] = assay: Antagonism of apomorphine induced climbing was determined in female swiss -Webster mice after (ip) administration of 10 mg/kg; format: functional; procedure, shortened: as §1
Mus musculus [6] = assay: Antagonism of apomorphine induced climbing was determined in female swiss -Webster mice after (ip) administration of 40 mg/kg; format: functional; procedure, shortened: as §1
Mus musculus [7] = assay: Antagonism of apomorphine induced climbing was determined in female swiss -Webster mice after (ip) administration of 20 mg/kg; format: functional; procedure, shortened: as §1
Mus musculus [8] = assay: Antagonism of apomorphine induced swimming was determined in female swiss -Webster mice after (ip) administration of 2.5 mg/kg; format: functional
Mus musculus [9] = assay: Antagonism of apomorphine induced swimming was determined in female swiss -Webster mice after (ip) administration of 40 mg/kg; format: functional
[10] = Number of animals showing dyskinesias was determined in haloperidol sensitized cebus monkey after (po) administration of 10 mg/kg; format: functional
Procedure, shortened: (§2)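 Adult female and male Cebus monkeys sensitized with oral haloperidol 1 mg/kg once per week until dyskinetic reactions occurred. Test drug given orally (2 mL/kg) in 0.5% w/w hydroxypropylmethylcellulose with 0.1% w/w Tween 80 in distilled water, at least 2 weeks between treatments. Two observers watched continuously for 6-7 h, recording reaction type and severity every 30 min. Score is monkeys with dyskinesias/monkeys tested.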

D(2) dopamine receptor = D(2) dopamine receptor (Rattus norvegicus, UniProt P61169); assay: Inhibition of spiropiperidone binding at dopamine receptor D2 of rat.
D(2) dopamine receptor, sequence (P61169 whole entry): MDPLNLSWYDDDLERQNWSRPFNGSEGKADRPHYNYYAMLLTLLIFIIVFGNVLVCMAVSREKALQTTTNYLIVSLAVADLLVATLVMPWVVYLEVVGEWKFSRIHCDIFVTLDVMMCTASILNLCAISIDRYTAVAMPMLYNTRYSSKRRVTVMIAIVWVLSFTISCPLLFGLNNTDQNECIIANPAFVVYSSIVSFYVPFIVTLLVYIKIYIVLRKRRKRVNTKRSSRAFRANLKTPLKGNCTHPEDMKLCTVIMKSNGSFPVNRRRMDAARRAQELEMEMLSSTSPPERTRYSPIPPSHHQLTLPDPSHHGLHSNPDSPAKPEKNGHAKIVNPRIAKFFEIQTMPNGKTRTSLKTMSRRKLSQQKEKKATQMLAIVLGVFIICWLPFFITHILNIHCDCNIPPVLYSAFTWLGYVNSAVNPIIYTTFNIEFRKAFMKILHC

Mus musculus [11] = assay: Antagonism of apomorphine induced swimming was determined in female swiss -Webster mice after (ip) administration of 10 mg/kg; format: functional
[12] = Number of animals showing dyskinesias was determined in haloperidol sensitized 2 cebus monkeys after (po) administration of 10 mg/kg; format: functional; procedure, shortened: as §2
[13] = Number of animals showing dyskinesias was determined in haloperidol sensitized 2 cebus monkeys after (po) administration of 20 mg/kg; format: functional; procedure, shortened: as §2
Mus musculus [14] = assay: Antagonism of apomorphine induced swimming was determined in female swiss -Wbster mice after (po) administration of 20 mg/kg; format: functional
[15] = target: D(2) dopamine receptor (Rattus norvegicus) (UniProt P61169); assay: Binding affinity at dopamine receptor D2 from rat by spiropiperidone displacement.
D(2) dopamine receptor (Rattus norvegicus), sequence (P61169 whole entry): as above
Procedure, shortened: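 D2 receptor binding was read as % displacement of spiropiperidone, with test compound at 1000 nM unless stated otherwise. IC50 values used at least five concentrations per compound in triplicate. Each value is the mean of two replicate experiments differing by 5% or less.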

Mus musculus [16] = assay: Antagonism of apomorphine induced climbing was determined in female swiss -Wbster mice after (ip) administration of 40 mg/kg; format: functional; procedure, shortened: as §1
Mus musculus [17] = assay: Antagonism of apomorphine induced swimming was determined in female swiss -Wbster mice after (po) administration of 40 mg/kg; format: functional
[18] = Number of animals showing dyskinesias was determined in haloperidol sensitized 3 cebus monkeys after (po) administration of 20 mg/kg; format: functional; procedure, shortened: as §2
Mus musculus [19] = assay: Antagonism of apomorphine induced climbing was determined in female swiss -Wbster mice after (ip) administration of 20 mg/kg; format: functional; procedure, shortened: as §1
[20] = Number of animals showing dyskinesias was determined in haloperidol sensitized 5 cebus monkeys after (po) administration of 5 mg/kg; format: functional; procedure, shortened: as §2
[21] = Number of animals showing dyskinesias was determined in haloperidol sensitized 5 cebus monkeys after (po) administration of 20 mg/kg; 5/5; format: functional; procedure, shortened: as §2
Mus musculus [22] = assay: Antagonism of apomorphine induced swimming was determined in female swiss -Webster mice after (po) administration of 20 mg/kg; format: functional
Mus musculus [23] = assay: Antagonism of apomorphine induced climbing was determined in female swiss -Wbster mice after (ip) administration of 10 mg/kg; format: functional; procedure, shortened: as §1
Mus musculus [24] = assay: Antagonism of apomorphine induced swimming was determined in female swiss -Webster mice after (po) administration of 10 mg/kg; format: functional
Procedure, shortened: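 Female Swiss-Webster mice (~20 g), food-deprived ~24 h, N = 20 per group; oral dosing in 0.5% w/w hydroxypropylmethylcellulose with 0.1% w/w Tween 80 in water. Apomorphine given; mice placed in a circular tank (5.5 cm water, room temperature) with marks 180° apart. Each 180° swim counted, observed via overhead mirrors; group score derived from swim counts.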

Mus musculus [25] = assay: Antagonism of apomorphine induced climbing was determined in female swiss -Wbster mice after (ip) administration of 80 mg/kg; format: functional; procedure, shortened: as §1
Mus musculus [26] = assay: Antagonism of apomorphine induced swimming was determined in female swiss -Webster mice after (po) administration of 80 mg/kg; format: functional
Mus musculus [27] = assay: Antagonism of apomorphine induced swimming was determined in female swiss -Webster mice after (po) administration of 40 mg/kg; format: functional
Mus musculus [28] = assay: Antagonism of apomorphine induced climbing was determined in female swiss -Wbster mice after (po) administration of 20 mg/kg; format: functional; procedure, shortened: as §1
Mus musculus [29] = assay: Antagonism of apomorphine induced swimming was determined in female swiss -Wbster mice after (po) administration of 80 mg/kg; format: functional
Mus musculus [30] = assay: Antagonism of apomorphine induced climbing was determined in female swiss -Wbster mice after (po) administration of 80 mg/kg; format: functional; procedure, shortened: as §1
Mus musculus [31] = assay: Antagonism of apomorphine induced climbing was determined in female swiss -Wbster mice after (po) administration of 40 mg/kg; format: functional; procedure, shortened: as §1
[32] = Number of animals showing dyskinesias was determined in haloperidol sensitized 9 cebus monkeys after (po) administration of 80 mg/kg; format: functional; procedure, shortened: as §2

| SMILES | Activity (Mus musculus [1]) | Activity (Mus musculus [2]) | Activity (Mus musculus [3]) | Activity (Mus musculus [4]) | Activity (Mus musculus [5]) | Activity (Mus musculus [6]) | Activity (Mus musculus [7]) | Activity (Mus musculus [8]) | Activity (Mus musculus [9]) | IC50 (D(2) dopamine receptor) [nM] | Activity (Mus musculus [11]) | Activity (Mus musculus [14]) | % displacement of spiropiperidone [15] [%] | Activity (Mus musculus [16]) | Activity (Mus musculus [17]) | Activity (Mus musculus [19]) | Activity (Mus musculus [25]) | also measured |
| --- | --- | --- | --- | --- | --- | --- | --- | --- | --- | --- | --- | --- | --- | --- | --- | --- | --- | --- |
| COC(CO)CN1CCN(C2=Nc3ccccc3Sc3ccccc32)CC1 (configuration not stated) | 22 | 2 | 21 | 19 | 8 | 1 | 2 | 0 | 32 | 755 | 6 | – | – | – | – | – | – | No of monkeys [10]: 2 |
| COCC(CN1CCN(C2=Nc3ccccc3Sc3ccccc32)CC1)OC (configuration not stated) | 28 | 9 | 18 | 5 | 1 | 0 | 2 | 5 | 33 | 795 | 17 | – | – | – | – | – | – | No of monkeys [12]: 1; No of monkeys [13]: 1 |
| OCCOCCN1CCN(C2=Nc3cc(Cl)ccc3Oc3ccccc32)CC1 | – | – | – | – | – | – | – | – | – | – | – | 2 | 54 | 0 | 4 | 17 | – | No of monkeys [18]: 2 |
| COCC(CCN1CCN(C2=Nc3ccccc3Sc3ccccc32)CC1)OC (configuration not stated) | 20 | 2 | – | 21 | 5 | 0 | 0 | – | 32 | 293 | 8 | – | – | – | – | – | – | No of monkeys [20]: 0; No of monkeys [21]: 5 |
| CN1CCN(C2=Nc3ccc(F)cc3Sc3ccccc32)CC1 | – | – | – | – | – | – | – | – | – | 963 | – | – | – | 5 | – | 13 | 1 | Activity (Mus musculus [22]): 2; Activity (Mus musculus [23]): 18; Activity (Mus musculus [24]): 1; Activity (Mus musculus [26]): 9; Activity (Mus musculus [27]): 3 |
| OCCOCCN1CCN(C2=Nc3ccccc3Cc3ccccc32)CC1 | – | – | – | – | – | – | – | – | – | – | – | 1 | 22 | 17 | 1 | 21 | 2 | Activity (Mus musculus [28]): 24; Activity (Mus musculus [29]): 3; Activity (Mus musculus [30]): 10; Activity (Mus musculus [31]): 17; No of monkeys [32]: 0 |
